Results taken from ChEMBL document CHEMBL1158389, “Highly twisted adamantyl arotinoids: synthesis, antiproliferative effects and RXR transactivation profiles” (Eur J Med Chem, 2009).
Calls of active or inactive are those of the source. No cut-off for these calls is given here.

Assays:
[1] = target: T1, Retinoic acid receptor beta (Homo sapiens) (UniProt P10826); experiment: Inhibition of transactivation activity of Gal4-LBD fused human RARbeta (169 to 448) transfected in atRA-stimulated african green monkey CV1 cells after 6 hrs by Dual-light chemiluminescent assay; type: cell-based; details: CV-1
T1 sequence (whole entry): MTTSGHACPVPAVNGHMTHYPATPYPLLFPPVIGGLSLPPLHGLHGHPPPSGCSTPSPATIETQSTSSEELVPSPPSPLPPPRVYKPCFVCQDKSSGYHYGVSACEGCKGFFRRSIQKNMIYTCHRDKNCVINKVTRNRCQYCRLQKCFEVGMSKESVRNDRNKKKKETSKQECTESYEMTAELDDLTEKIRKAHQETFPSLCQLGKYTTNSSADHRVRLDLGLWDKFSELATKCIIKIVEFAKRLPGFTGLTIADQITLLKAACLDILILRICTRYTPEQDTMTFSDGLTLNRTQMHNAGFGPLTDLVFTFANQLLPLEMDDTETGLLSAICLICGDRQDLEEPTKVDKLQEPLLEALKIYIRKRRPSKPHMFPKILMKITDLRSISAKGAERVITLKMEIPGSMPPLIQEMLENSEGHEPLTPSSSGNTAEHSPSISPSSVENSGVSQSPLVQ
Procedure, shortened: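 Gal4 DBD (1–147) was fused to hRARα (156–462) or hRARβ (169–448) LBD. CV-1 cells (20,000/well) were co-transfected with 10 ng Gal4-LBD, 100 ng UAS-luciferase and 25 ng β-gal vector. After 16 h the medium was replaced with medium containing 5% charcoal-treated FBS. Cells got atRA plus test compound at 10-, 40- or 200-fold excess (0.2, 0.8, 4 μM) for 6 h. Luciferase and β-galactosidase were read by chemiluminescence.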

[2] = target: T2, Retinoic acid receptor gamma (Homo sapiens) (UniProt P13631); experiment: Inhibition of transactivation activity of Gal4-LBD fused human RARgamma (178 to 454) transfected in atRA-stimulated african green monkey CV1 cells after 20 hrs by Dual-light chemiluminescent assay; details: CV-1
T2 sequence (whole entry): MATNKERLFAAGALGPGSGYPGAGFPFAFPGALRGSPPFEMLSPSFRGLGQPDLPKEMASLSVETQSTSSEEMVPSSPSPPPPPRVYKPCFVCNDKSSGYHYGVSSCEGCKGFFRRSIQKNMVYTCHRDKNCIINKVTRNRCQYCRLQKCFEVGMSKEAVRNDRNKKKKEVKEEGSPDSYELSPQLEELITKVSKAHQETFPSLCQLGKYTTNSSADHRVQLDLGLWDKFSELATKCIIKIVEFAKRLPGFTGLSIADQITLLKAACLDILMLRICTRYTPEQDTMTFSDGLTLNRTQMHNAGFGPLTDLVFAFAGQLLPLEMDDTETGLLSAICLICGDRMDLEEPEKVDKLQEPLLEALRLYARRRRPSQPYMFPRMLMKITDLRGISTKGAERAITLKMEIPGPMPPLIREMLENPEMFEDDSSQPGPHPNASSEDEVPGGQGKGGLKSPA

[3] = target: T3, Retinoic acid receptor RXR-alpha (Mus musculus) (UniProt P28700); experiment: Inhibition of Gal4-LBD fused mouse RXRalpha transactivation in african green monkey CV1 cells at 1 uM after 6 hrs by Dual-light chemiluminescent assay; type: cell-based; details: CV-1
T3 sequence (whole entry): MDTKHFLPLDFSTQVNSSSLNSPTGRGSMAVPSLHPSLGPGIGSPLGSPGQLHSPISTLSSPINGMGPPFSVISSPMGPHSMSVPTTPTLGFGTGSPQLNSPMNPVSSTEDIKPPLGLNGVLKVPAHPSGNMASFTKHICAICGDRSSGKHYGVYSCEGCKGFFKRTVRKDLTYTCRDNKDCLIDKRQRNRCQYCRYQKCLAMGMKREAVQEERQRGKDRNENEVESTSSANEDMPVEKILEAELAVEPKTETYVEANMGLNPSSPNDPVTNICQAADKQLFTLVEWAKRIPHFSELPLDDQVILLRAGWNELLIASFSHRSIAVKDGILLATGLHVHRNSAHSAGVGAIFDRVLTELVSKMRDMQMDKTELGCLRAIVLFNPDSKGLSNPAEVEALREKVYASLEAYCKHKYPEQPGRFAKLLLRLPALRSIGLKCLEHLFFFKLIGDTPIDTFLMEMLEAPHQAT
Procedure, shortened: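 CV-1 cells (20,000/well) co-transfected with 10 ng Gal4 DBD (residues 1–147)–mRXRα LBD (residues 218–467) vector, 100 ng UAS-luciferase reporter and 25 ng β-galactosidase vector (pCH110). After 16 h, switched to medium with 5% charcoal-treated FBS and treated for 6 h. Cells washed, lysed, and luciferase and β-galactosidase activities read by chemiluminescence.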

PC-3 = experiment: Antiproliferative activity against human PC3 cells at 4 uM after 48 hrs by MTT assay; type: functional
Procedure, shortened: (§1)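 Epithelial cancer lines came from ATCC and were seeded the day before in complete medium: PC-3, SkOV3 and A549 at 3,000/well; MiaPaCa-2 and BxPC-3 at 4,000; T-47D and MDA-MB-468 at 5,000. Medium was switched to 0.5% FBS just before exposure to 4 μM. Read-out was MTT (4 h, 37 °C), SDS/HCl solubilisation, A595 minus cell-free blank. Growth inhibition was taken versus DMSO (≤0.1% v/v) controls, ≥2 experiments in triplicate.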

SK-OV-3 = experiment: Antiproliferative activity against human SKOV3 cells at 4 uM after 48 hrs by MTT assay; type: functional; procedure, shortened: as §1
A549 = experiment: Antiproliferative activity against human A549 cells at 4 uM after 72 hrs by MTT assay; type: functional; procedure, shortened: as §1
MIA PaCa-2 = experiment: Antiproliferative activity against human MIAPaCa2 cells at 4 uM after 48 hrs by MTT assay; type: functional; procedure, shortened: as §1
BXPC-3 = experiment: Antiproliferative activity against human BxPC3 cells at 4 uM after 48 hrs by MTT assay; type: functional; procedure, shortened: as §1
T47D = experiment: Antiproliferative activity against human T47D cells at 4 uM after 48 hrs by MTT assay; type: functional; procedure, shortened: as §1
MDA-MB-468 = experiment: Antiproliferative activity against human MDA-MB-468 cells at 4 uM after 48 hrs by MTT assay; type: functional; procedure, shortened: as §1
Jurkat = experiment: Induction of apoptosis in human Jurkat T cells assessed as induction of DEVDase activity at 1 uM after 4 hrs by fluorescence assay; type: functional, cell-based
Procedure, shortened: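 Jurkat cells (40,000/well, 10^6 cells/mL, RPMI with 0.5% FBS) were treated for 4 h; controls got 0.1% DMSO. Lysis was in CE buffer (PIPES pH 7, NP-40, cytochalasin B, protease inhibitors) for 30 min at 4 °C. Lysates were mixed with 2x caspase buffer (HEPES pH 7.4, CHAPS, sucrose) holding 100 μM Ac-DEVD-AFC and incubated at 37 °C for 30 min. AFC was read every 2 min, ex 390/em 510 nm.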

[4] = target: T4, Retinoic acid receptor alpha (Homo sapiens) (UniProt P10276); experiment: Displacement of [3H]9cRA from RARalpha
T4 sequence (whole entry): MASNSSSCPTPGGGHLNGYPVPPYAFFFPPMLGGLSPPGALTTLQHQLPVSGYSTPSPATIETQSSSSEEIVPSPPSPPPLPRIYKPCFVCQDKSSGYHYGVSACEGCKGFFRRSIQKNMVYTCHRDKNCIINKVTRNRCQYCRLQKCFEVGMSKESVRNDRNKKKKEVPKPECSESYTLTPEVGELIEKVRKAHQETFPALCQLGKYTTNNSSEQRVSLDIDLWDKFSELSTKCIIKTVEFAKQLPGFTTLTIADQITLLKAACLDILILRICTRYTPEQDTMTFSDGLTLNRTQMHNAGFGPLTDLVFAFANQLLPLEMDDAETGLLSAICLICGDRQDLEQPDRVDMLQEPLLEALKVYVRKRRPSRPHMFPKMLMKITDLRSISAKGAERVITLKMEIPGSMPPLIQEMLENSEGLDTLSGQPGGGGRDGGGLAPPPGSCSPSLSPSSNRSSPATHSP

[5] = target: T1, Retinoic acid receptor beta (Homo sapiens); experiment: Displacement of [3H]9cRA from RARbeta
[6] = target: T2, Retinoic acid receptor gamma (Homo sapiens); experiment: Displacement of [3H]9cRA from RARgamma
[7] = target: T5, Retinoic acid receptor RXR-alpha (Homo sapiens) (UniProt P19793); experiment: Displacement of [3H]9cRA from RXRalpha
T5 sequence (whole entry): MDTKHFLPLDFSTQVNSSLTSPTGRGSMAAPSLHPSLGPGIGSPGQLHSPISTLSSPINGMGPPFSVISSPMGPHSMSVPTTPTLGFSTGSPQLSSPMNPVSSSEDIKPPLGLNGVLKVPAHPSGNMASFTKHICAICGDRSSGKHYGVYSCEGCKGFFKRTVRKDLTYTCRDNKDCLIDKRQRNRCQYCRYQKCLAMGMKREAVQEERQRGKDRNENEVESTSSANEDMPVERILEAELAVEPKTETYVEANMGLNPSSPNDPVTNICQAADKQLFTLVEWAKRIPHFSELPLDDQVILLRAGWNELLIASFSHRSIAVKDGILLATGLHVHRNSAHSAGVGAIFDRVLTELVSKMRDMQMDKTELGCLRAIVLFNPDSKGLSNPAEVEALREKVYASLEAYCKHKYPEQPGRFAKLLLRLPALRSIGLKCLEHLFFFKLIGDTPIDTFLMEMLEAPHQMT

## CC1(C)CC=C(C#Cc2ccccc2)c2cc(/C=C/c3ccc(C(=O)O)cc3)ccc21
[1]
  Activity: Active
[2]
  Activity: Active

## CCCCCOc1cc2c(cc1-c1cc(/C=C/C(=O)O)ccc1O)C(C)(C)CCC2(C)C
[3]
  Activity: Active

## O=C(O)/C=C/c1ccc(-c2ccc(O)c(C34CC5CC(CC(C5)C3)C4)c2)c(Cl)c1
PC-3
  Activity: Active
SK-OV-3
  Activity: Active
A549
  Activity: Active
MIA PaCa-2
  Activity: Active
BXPC-3
  Activity: Active
T47D
  Activity: Active
MDA-MB-468
  Activity: Active
Jurkat
  Activity: Active
[4]
  Activity: 31%
[5]
  Activity: 17%
[6]
  Activity: 83%
[7]
  Activity: 16%
